Published values of several laboratories.
Protocols differ between the studies behind these lines.
Target: Mitogen-activated protein kinase kinase kinase 9 (MAP3K9, Homo sapiens, UniProt P80192)

assay | setting | quantity | value | SMILES
binding, competition with immobilised ligand | 0.5 µM | remaining binding | 83% | CCCCC(=O)Nc1ccc(-c2ccc3ncn(CCC)c(=O)c3c2)cn1
cell-free assay, competition with immobilised ligand | 25 µM | remaining binding | 100% | N#Cc1ccc(NC(=O)Nc2ccccc2)cc1
enzyme activity, inhibitor | 1 µM | inhibition | 90% | CO[C@@H]1[C@H](N(C)C(=O)c2ccccc2)C[C@H]2O[C@]1(C)n1c3ccccc3c3c4c(c5c6ccccc6n2c5c31)C(=O)NC4
binding | 1 µM | remaining binding | 83% | COc1ccc2oc(-c3ccc4nc(N)oc4c3)c/c(=N\c3ccccc3NC(=O)CCN)c2c1
cell-free assay | 1 µM | remaining signal | 26% | C#Cc1cnc(Nc2ccnc(CO)c2)nc1Nc1ccccc1S(C)(=O)=NC#N (stereo not drawn)
binding | 1 µM | remaining binding | 86% | CN1CCN(C(=O)c2ccc(NC(=O)Nc3ccc(N(C)c4ccnc(Nc5ccc(CS(C)(=O)=O)cc5)n4)cc3)cc2)CC1
enzyme activity, inhibitor | 1 µM | inhibition | 4% | C=CC(=O)N1CCC[C@@H](n2nc(-c3ccc(Oc4ccccc4)cc3)c3c(N)ncnc32)C1
binding | 1 µM | remaining binding | 100% | Cc1ccc(NC(=O)c2ccnc(C(F)(F)F)c2)cc1-c1cc(OCCO)nc(N2CCOCC2)c1
enzyme activity, inhibitor | 0.2 µM | inhibition | 59.8% | C#Cc1cc(-c2cc(Nc3nc(N[C@@H](C)c4ccc(F)cn4)ncc3Cl)n[nH]2)ccc1C=O
